Experimental data published in ChEMBL document CHEMBL1129476, “In vivo activity and hydrophobicity of cytostatic aziridinyl quinones” (J Med Chem, 1996).

Tests used:
Fungi = assay: log 1/MIC for fungi in mmol/L; type: functional
[1] = HPLC capacity factor (logK); type: ADME
L1210 [2] = assay: log 1/ID75 for the in vitro clonogenic L1210 assay with ID75 in umol/L; type: functional, Mus musculus
[3] = E1/2 for the half-wave potential at pH=7.0 in V57; type: ADME
[4] = Partition coefficient (logP); type: physicochemical; settings: octanol/water
Method in brief: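 Micro shake-flask: buffered aqueous compound solution (pH 6.50) shaken with an equal volume of water-saturated 1-octanol at room temperature, 3 × 120 s. Centrifuged 14000g, 15 min. Aqueous phase analysed by RP-HPLC against the unshaken solution (methanol 30, 50 or 70 wt%, 1.0 mL/min, UV 254 nm). Run in duplicate, or quadruplicate if needed.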

L1210 [5] = assay: log 1/D125 for the dose (mmol/kg) to give 125%T/C ratio (L1210) in vivo; type: functional, Mus musculus
[6] = log 1/anion production.; type: functional
[7] = Observed rate of hydrolysis (logKobs) (pH=4.0); type: ADME
Method in brief: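 Hydrolysis followed by cyclic voltammetry at 20 °C in deaerated 0.1 M acetate buffers (pH 5.0–3.5) or 0.02 M NaH2PO4 (pH 3.5, 3.0), ionic strength 0.1 M (NaNO3). Decrease of the parent cathodic peak tracked over time. Pseudo-first-order kobs from linear regression of log concentration versus time.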

[8] = Electrochemically observed pKa (pKred) of aziridines; type: physicochemical; settings: read-out: pKred
[9] = log 1/LD50 for LD50 (mmol/kg); type: ADME
Nucleic Acid = assay: DNA cross link ratio at pH=5.0 and 50 umol/L compound; type: functional
[10] = log KGSH for the rate k of glutathione (GSH) consumption in 1/s; type: functional
B16 = assay: log 1/D125 or the dose (mmol/kg) to give 125%T/C ratio (B16) in vivo; type: functional, Mus musculus

Log K [1]	SMILES	Log 1/MIC (mM L-1) (Fungi)	Log 1/ID75 (uM L-1) (L1210 [2])	E 1/2 [3]	Log 1/D125 (L1210) (mM kg-1) (L1210 [5])	Log Kobs [7]	pKa [8]	other results
0.587	O=C1C=C(N2CCCC2)C(=O)C=C1N1CCCC1	-0.38	-1.61	-0.439				
-0.611	C/N=C1C=C(O)/C(=N/C)C=C/1O							logP [4]: 0.34
	COC1=C(C)C(=O)C(N2CCCC2)=CC1=O	-0.26	-1.66	-0.315				
	CC1CN1C1=C(Cl)C(=O)C(N2CC2C)=C(Cl)C1=O (stereo unspecified)	1.16		-0.125	1.16	-4.15		Log 1/conc (mM min-1 L-1) [6]: 2.65
	O=C1C=C(N2CC=CC2)C(=O)C=C1N1CC=CC1	-0.52	-1.62					
	CC1CN1C1=C(F)C(=O)C(N2CC2C)=C(N2CC2C)C1=O (stereo unspecified)	1.18	2.01	-0.195			8.2	Log 1/LD50 (mM kg-1) [9]: 1.45
	O=C1C(F)=C(N2CC2)C(=O)C(N2CC2)=C1N1CC1	1.79	2.32	-0.171	1.95	-3.75	7.8	DNA cross-link ratio (Nucleic Acid): 0.17; Log 1/conc (mM min-1 L-1) [6]: 1.72; Log 1/LD50 (mM kg-1) [9]: 1.62; Log k GSH (s-1) [10]: -2.24
-0.004	CN(C)C1=CC(=O)C(N(C)C)=CC1=O							
	CC1CN1C1=C(Br)C(=O)C(N2CC2C)=C(Br)C1=O (stereo unspecified)	1.28	0.77			-3.45		Log 1/conc (mM min-1 L-1) [6]: 2.8
	OCC/N=C1C(O)=C(N2CC2)/C(=N\CCO)C(O)=C/1N1CC1		0.42	-0.385	3.39	-2.8	9.5	Log 1/D125 (mM kg-1) (B16): 3.94
0.279	C/N=C1\C=C(O)c2ccccc2C1=O							logP [4]: 1.74
	CC1=C(N2C(C)C2C)C(=O)C(Br)=C(N2C(C)C2C)C1=O (stereo unspecified)				0.69	-1.15		Log 1/LD50 (mM kg-1) [9]: 0.63
	C/N=C1C(O)=C(N2CC2C)/C(=N\C)C(O)=C\1N1CC1C (stereo unspecified)			-0.4	2.19		9.3	Log 1/D125 (mM kg-1) (B16): 2.33
	NC1=C(N2CC2)C(=O)C(N)=C(N2CC2)C1=O		1.16					
0.896	O=C1C=C(N2CC=CC2)C(=O)c2ccccc21							
	CC1=C(N2CC2C)C(=O)C(CCOC(N)=O)=C(N2CC2C)C1=O (stereo unspecified)			-0.235	1.89	-3.67	9.7	DNA cross-link ratio (Nucleic Acid): 0.13; Log 1/D125 (mM kg-1) (B16): 2.31; Log 1/conc (mM min-1 L-1) [6]: 0.56
0.591	CN(C)C1=CC(=O)c2ccccc2C1=O							
0.748	O=C1C=C(Br)C(=O)c2ccccc21 [2-Bromo-1,4-naphthoquinone]							
	CC1=C(C)C(=O)C(N2CCCC2)=CC1=O	-0.3	-1.7	-0.303				
0.129	NC1=CC(=O)c2ccccc2C1=O							logP [4]: 1.88
	NC(=O)OCCC1=C(N2CC2)C(=O)C(Br)=C(N2CC2)C1=O	0.25	2.45	-0.201	2	-4.49	8.9	Log 1/D125 (mM kg-1) (B16): 2.68; Log 1/conc (mM min-1 L-1) [6]: 2.48; Log 1/LD50 (mM kg-1) [9]: 1.05; Log k GSH (s-1) [10]: -3.6

Log K [1]	SMILES	Log 1/MIC (mM L-1) (Fungi)	Log 1/ID75 (uM L-1) (L1210 [2])	E 1/2 [3]	Log 1/D125 (L1210) (mM kg-1) (L1210 [5])	Log Kobs [7]	pKa [8]	other results
	O=C1C(Cl)=C(N2CC2)C(=O)C(Cl)=C1N1CC1	1.63		-0.133		-4.7		Log 1/conc (mM min-1 L-1) [6]: 2.74
	O=C1C(F)=C(N2CC2)C(=O)C(F)=C1N1CC1	1.75		-0.087		-4.03	7.2	Log 1/conc (mM min-1 L-1) [6]: 1.72; Log k GSH (s-1) [10]: -2.21
	CC1=C(N2CC2C)C(=O)C(C)=C(N2CC2C)C1=O (stereo unspecified)			-0.187	1.47	-2.61	8.6	Log 1/D125 (mM kg-1) (B16): 2.27; Log 1/LD50 (mM kg-1) [9]: 1.4
-0.005	O=C1/C(=N/CCO)C=C(O)c2ccccc21							logP [4]: 1.23
	CC1CN1C1=C(N2CCCC2)C(=O)C(N2CC2C)=C(N2CCCC2)C1=O (stereo unspecified)			-0.303			11.1	
	CN(CCO)C1=C(N2CC2)C(=O)C(N(C)CCO)=C(N2CC2)C1=O		0.09	-0.225			9.7	
	CC1=C(C)C(=O)C(N2CC=CC2)=CC1=O	-0.17	-0.71	-0.311				
	CCOC(=O)NC1=CC(=O)C(NC(=O)OCC)=CC1=O	0.85	0.09					
	CC1=CC(=O)C=CC1=O [Cresoquinone]							logP [4]: 0.73
0.607	CC1=CC(=O)c2ccccc2C1=O [MENADIONE]							
	C/N=C1C(O)=C(N2CC2)/C(=N\C)C(O)=C\1N1CC1		0.32	-0.415	2.49		8.5	Log 1/D125 (mM kg-1) (B16): 3.14; logP [4]: 0.13
	O=C1C(N2CC2)=C(N2CC2)C(=O)C(N2CC2)=C1N1CC1	0.95	0.9	-0.245		-3.7	7.7	
0.136	CC1=CC(=O)C=C(C)C1=O							
0.659	O=C1C=C(Cl)C(=O)c2ccccc21							logP [4]: 2.15
0.736	O=C1C=C(N2CCCC2)C(=O)c2ccccc21							
	CCOC(=O)NC1=C(N2CC2C)C(=O)C(NC(=O)OCC)=C(N2CC2C)C1=O (stereo unspecified)			-0.145	1.59	-3.57	8.5	DNA cross-link ratio (Nucleic Acid): 0.02; Log 1/D125 (mM kg-1) (B16): 1.94; Log 1/conc (mM min-1 L-1) [6]: 1.26; Log 1/LD50 (mM kg-1) [9]: 0.69
	O=C1C(N2CCCC2)=C(N2CC2)C(=O)C(N2CCCC2)=C1N1CC1			-0.315	2.07		10.6	Log 1/D125 (mM kg-1) (B16): 2.4
	COC1=C(N2CC2)C(=O)C(OC)=C(N2CC2)C1=O		0.15	-0.179	2.38	-3.26	8	Log 1/D125 (mM kg-1) (B16): 3.53
	O=C1C=C(N2CC2)C(=O)C(N2CC2)=C1N1CC1 [TRIAZIQUONE]	1.06	2.72	-0.171	3.52	-2.85	8	Log 1/D125 (mM kg-1) (B16): 3.8; Log 1/conc (mM min-1 L-1) [6]: 1.32; logP [4]: 0.13; Log 1/LD50 (mM kg-1) [9]: 2.66; Log k GSH (s-1) [10]: -3.14
0.259	NC1=C(Cl)C(=O)c2ccccc2C1=O							
	CC1=C(N2CC2)C(=O)C(CCO)=C(N2CC2)C1=O	0.44	1.51		3.37	-4	8.6	Log 1/D125 (mM kg-1) (B16): 3.6; Log 1/conc (mM min-1 L-1) [6]: 0.95; logP [4]: 0.18; Log 1/LD50 (mM kg-1) [9]: 1.39

SMILES	Log K [1]	Log 1/MIC (mM L-1) (Fungi)	Log 1/ID75 (uM L-1) (L1210 [2])	E 1/2 [3]	Log 1/D125 (L1210) (mM kg-1) (L1210 [5])	Log Kobs [7]	pKa [8]	other results
CC1=C(C)C(=O)C(C)=C(C)C1=O [DUROQUINONE]	0.776							logP [4]: 2.12
CC1CN1C1=CC(=O)C(N2CC2C)=CC1=O (stereo unspecified)	0.152	0.44	1.03	-0.115	1.64	-1.55	8.1	Log 1/D125 (mM kg-1) (B16): 2.12; Log 1/conc (mM min-1 L-1) [6]: 1.75; Log 1/LD50 (mM kg-1) [9]: 1.16
CCC1=C(N2CC2)C(=O)C(C)=C(N2CC2)C1=O	0.291	0.77		-0.227		-3.59	8.7	DNA cross-link ratio (Nucleic Acid): 0.23; Log 1/D125 (mM kg-1) (B16): 3.25; Log 1/conc (mM min-1 L-1) [6]: 0.87; Log 1/LD50 (mM kg-1) [9]: 1.46; Log k GSH (s-1) [10]: -5
CC1=C(N2CC2)C(=O)C(Br)=C(N2CC2)C1=O	0.279	1.45	2.76	-0.185		-4.45	8.7	Log 1/D125 (mM kg-1) (B16): 2.09; Log 1/conc (mM min-1 L-1) [6]: 2.45; Log 1/LD50 (mM kg-1) [9]: 1.44
O=C1C=CC(=O)c2ccccc21 [NAPHTHOQUINONE]	0.299							
CC1=C(N2CC2)C(=O)C(Cl)=C(N2CC2)C1=O	0.2		2.41	-0.197	1.99	-4.32	8.5	Log 1/D125 (mM kg-1) (B16): 2.68; Log 1/conc (mM min-1 L-1) [6]: 2.42
CC1CN1C1=C(F)C(=O)C(N2CC2C)=C(F)C1=O (stereo unspecified)	0.444	1.5	1.49	-0.093			7.9	Log 1/conc (mM min-1 L-1) [6]: 1.77; Log 1/LD50 (mM kg-1) [9]: 1.5
CC1CN1C1=CC(=O)c2ccccc2C1=O (stereo unspecified)	0.611							
O=C1C=CC(=O)C=C1 [BENZOQUINONE]	-0.466							
O=C1C=C(N2CC2)C(=O)c2ccccc21	0.346							
